Data set [1] concerns the target T1, Cysteinyl leukotriene receptor 1 (Cavia porcellus, UniProt Q2NNR5).
T1 sequence (Q2NNR5 whole entry): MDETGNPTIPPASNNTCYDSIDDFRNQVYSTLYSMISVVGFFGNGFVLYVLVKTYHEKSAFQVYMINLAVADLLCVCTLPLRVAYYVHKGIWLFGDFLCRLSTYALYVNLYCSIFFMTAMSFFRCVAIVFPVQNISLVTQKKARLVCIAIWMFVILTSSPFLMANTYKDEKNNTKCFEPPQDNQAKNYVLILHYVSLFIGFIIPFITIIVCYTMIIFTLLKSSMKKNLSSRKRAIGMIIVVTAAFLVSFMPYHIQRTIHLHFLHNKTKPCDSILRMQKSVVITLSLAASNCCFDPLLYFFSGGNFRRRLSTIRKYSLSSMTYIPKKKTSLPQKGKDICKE
The experiment in a line: Inhibition constant for displacement of [3H]LTD4 on guinea pig lung parenchymal membranes. It counts as tissue-based, Lung parenchyma. The essentials:
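Guinea pig lung parenchymal membranes; competitive displacement of [3H]LTD4. Ki taken as mean of two experiments, each run in duplicate on separate membrane batches.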
On the technique in general: In a radioligand displacement assay an active substance lowers the binding of a labelled ligand.

In data set [2] the target is T2, Cysteinyl leukotriene receptor 1 (Cavia porcellus) (UniProt Q2NNR5).
T2 sequence (whole entry): T1 sequence (Q2NNR5 whole entry)
The experiment in a line: Effective dose for the inhibition of percent protection from LTD4-induced dyspnea in a conscious guinea pig administered through oral route. The data set is classed as functional. The essentials: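 Conscious guinea pig dyspnea model with LTD4 challenge; percent protection from dyspnea plotted against dose (oral or intravenous). ED50 obtained by regression using at least three doses from the linear portion of the dose-response curve; SEM for percent protection was generally ≤25% at each dose.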

Data set [3] addresses T2, Cysteinyl leukotriene receptor 1 (Cavia porcellus). The experiment in a line: Binding constant in guinea pig tracheal spirals with LTE4. It counts as tissue-based. Particulars: Trachea. The gist of the method: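 Guinea pig tracheal spirals contracted with LTE4 as agonist. Antagonist KB derived from concentration-response curves and reported as -log(KB) (pKB); n = number of concentration-response curves.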

Data set [4] in a line: Partition coefficient (logP). Particulars: octanol/water.
Data set [5] in a line: Compound was evaluated for the clearance in rat. It counts as ADME, organism-based. To be noted: in vivo.
Data set [6] is described as follows: Bioavailability in guinea pig. It counts as ADME, organism-based, Cavia porcellus. To be noted: in vivo.
Data set [7] is described as follows: Clearance in guinea pig. It counts as ADME, organism-based, Cavia porcellus. To be noted: in vivo.
Data set [8] concerns Cavia porcellus. Briefly: ED50 (p.o.) / ED50 (i.v.) ratio of the compound. It counts as functional. The gist of the method:
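Ratio of oral ED50 to intravenous ED50 from the conscious guinea pig LTD4-induced dyspnea model, used as an index of oral bioavailability.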

Data set [9] in a line: Compound was evaluated for the oral bioavailability in rat. It counts as ADME, organism-based. Particulars: in vivo, read-out: Bioavailabiility.
Data set [10] relates to Cysteinyl leukotriene receptor (Cavia porcellus). Briefly: Inhibition of percent protection from LTD4-induced dyspnea in a conscious guinea pig administered intravenously.
The test system of data set [11] is Cavia porcellus. The experiment in a line: Inhibition of protection from LTD4-induced dyspnea in a conscious guinea pig administered through oral route at a dose of 3 umol/kg. It counts as functional.
The nature of data set [12]: Compound was evaluated for clearance in rat. The data set is classed as ADME, organism-based. Particulars: in vivo.
The species entered for another data set is Rattus norvegicus. Briefly: Compound was evaluated for the pharmacokinetic characters in Rat. The data set is classed as ADME, organism-based. Particulars: in vivo.

29 compounds from ChEMBL document CHEMBL1127645, “Synthesis, structure-activity relationships, and pharmacological evaluation of a series of fluorinated 3-benzyl-5-indolecarboxamides: identification of 4-[[5-[((2R)-2-methyl-4,4,4-trifluorobutyl)carbamoyl]-1-methyl indol- 3-yl]methyl]-3-methoxy-N-[(2-methylphenyl)sulfonyl]benzamide, a potent, …” (J Med Chem, 1994) can be followed below.

What is called Ki is the equilibrium dissociation constant of an inhibitor or competing ligand from its target. Low values mean higher affinity, high ones lower affinity. Broadly, the ED50 is the dose that gives a 50% effect, or the effect in half of the subjects. A low value points to an effect at a small dose. As a reminder, the pKB is the KB on a negative log10 scale, so that one unit is a factor of ten. Broadly, the logP is the decadic logarithm of the partition coefficient of the neutral form, usually between octanol and water. Low readings indicate lower lipophilicity, high ones higher lipophilicity. The clearance is the volume of plasma or blood freed of the substance per unit of time. Read a low clearance as a low capacity for elimination. As usually defined, the inhibition in vivo is the percentage by which the read-out fell short of the control. Lower therefore signals a response near the control.

`COc1cc(C(=O)NS(=O)(=O)c2ccccc2C)ccc1Cn1ccc2ccc(C(=O)NCC(C)CC(F)(F)F)cc21` (stereo not drawn) returned a Ki in data set [1] of 7.7 nM.

In [2], `CCC(CNC(=O)c1ccc2c(c1)c(Cc1ccc(C(=O)NS(=O)(=O)c3ccccc3Br)cc1OC)cn2C)CC(F)(F)F` (stereo not drawn) showed an ED50 of 2.5 µmol/kg. For the same compound, the pKB in data set [3] amounted to 9.3. Further, in data set [1], the Ki is 2.4 nM.

On to `COc1cc(C(=O)NS(=O)(=O)c2ccccc2C)ccc1Cc1cn(C)c2ccc(C(=O)NC/C(C)=C\C(F)(F)F)cc12`, for which the affinity in data set [1], expressed as Ki, was 2.1 nM.

For the compound `CCC(C)CNC(=O)c1ccc2c(c1)c(Cc1ccc(C(=O)O)cc1OC)cn2C` (stereo not drawn), in data set [4], the logP turned out to be 4.86.

In [3], `COc1cc(C(=O)NS(=O)(=O)c2ccccc2C)ccc1Cc1cn(C)c2ccc(C(=O)NCCCC(F)(F)F)cc12` had a pKB of 8.7. Besides, in [1], the Ki worked out at 7.5 nM.

For `COc1cc(C(=O)NS(=O)(=O)c2ccccc2C)ccc1Cc1cn(C)c2ccc(C(=O)NCC(C)CC(F)(F)F)cc12` (stereo not drawn), the clearance in data set [5] was 1.83 mL/min/kg; in [7], 12.3 mL/min/kg. Besides, the results for the bioavailability in data set [6] and in data set [9] were 12% and 33%, respectively. Further, the logP in [4] was 6.18. Also, the values for the ED50 in data set [2] and in data set [10] were 1.44 µmol/kg and 0.036 µmol/kg, respectively. Besides, in the data set on Cavia porcellus [8], the Ratio came to 40. The pKB in data set [3] worked out at 9.93. The compound also displayed a Ki in data set [1] of 0.57 nM.

As for `CCCCC(CNC(=O)c1ccc2c(c1)c(Cc1ccc(C(=O)NS(=O)(=O)c3ccccc3C)cc1OC)cn2C)C(F)(F)F` (stereo not drawn), the pKB in [3] turned out to be 8.8. This compound came in with a Ki in [1] of 5 nM.

In turn, `COc1cc(C(=O)NS(=O)(=O)c2ccccc2C)ccc1Cc1cn(C)c2ccc(C(=O)NCC3CC(F)(F)C(F)(F)C3)cc12` gave an inhibition in vivo at 3 µmol/kg in the data set with Cavia porcellus [11] of 11%. The pKB in data set [3] worked out at 8.6. The compound also displayed a Ki in data set [1] of 1.3 nM.

Regarding `CCCn1cc(Cc2ccc(C(=O)NS(=O)(=O)c3ccccc3C)cc2OC)c2cc(C(=O)NCC(C)CC(F)(F)F)ccc21` (stereo not drawn), in data set [1], the Ki was determined as 1.7 nM.

In turn, `COc1cc(C(=O)NS(=O)(=O)c2ccccc2C)ccc1Cc1cn(C)c2ccc(C(=O)NC[C@@H](C)CC(F)(F)F)cc12` gave a clearance in [12] of 1.67 mL/min/kg. Also, the ED50 in [2] was 3.73 µmol/kg; in data set [10] it was 0.047 µmol/kg. For the same compound, in the data set with Cavia porcellus [8], the Ratio amounted to 79. In addition, in data set [3], the pKB is 9.28. For the same compound, the affinity in data set [1], expressed as Ki, was 1.45 nM. Moreover, the Pharmacokinetic in the data set filed under Rattus norvegicus is 23%.

Regarding `CCC(CNC(=O)c1ccc2c(c1)c(Cc1ccc(C(=O)NS(=O)(=O)c3ccccc3C)cc1OC)cn2C)CC(F)(F)F` (stereo not drawn), the logP in [4] amounted to 6.45. Also, the ED50 in data set [2] was 2.64 µmol/kg; in data set [10], 0.047 µmol/kg. The Ratio in the data set on Cavia porcellus [8] was 56. Moreover, the pKB in data set [3] stood at 9.6. The Ki in data set [1] came out at 5.3 nM.

`COc1cc(C(=O)NS(=O)(=O)c2ccccc2C)ccc1Cc1cn(C)c2ccc(C(=O)NCCC(C)C(F)(F)F)cc12` (stereo not drawn) registered a logP in [4] of 6.3. The same compound showed a Ki in data set [1] of 7.3 nM.

In turn, `C=C(CNC(=O)c1ccc2c(c1)c(Cc1ccc(C(=O)NS(=O)(=O)c3ccccc3C)cc1OC)cn2C)CC(F)(F)F` showed a Ki in data set [1] of 3.8 nM.

`COc1cc(C(=O)NS(=O)(=O)c2ccccc2C)ccc1Cc1cn(C)c2ccc(C(=O)NCC(C)C(F)(F)F)cc12` (stereo not drawn) showed a logP in [4] of 5.89. The Ki in data set [1] was 12 nM.

Consider `COc1cc(C(=O)NS(=O)(=O)c2ccccc2C)ccc1Cn1cc(C)c2ccc(C(=O)NCC(C)CC(F)(F)F)cc21` (stereo not drawn), for which the 50% effect level in data set [2] (ED50) was put at a dose of 2.29 µmol/kg. For the same compound, the negative logarithm of the KB (pKB) in [3] was 9.6. The affinity in data set [1], expressed as Ki, was 0.44 nM.

`COc1cc(C(=O)O)ccc1Cc1cn(C)c2ccc(C(=O)NCC(C)CC(F)(F)F)cc12` (stereo not drawn) gave a logP in data set [4] of 5.12.

As for `CCC(CNC(=O)c1ccc2c(c1)c(Cc1ccc(C(=O)O)cc1OC)cn2C)CC(F)(F)F` (stereo not drawn), in data set [4], the logP stood at 5.53.

In the case of `CCC(CC)CNC(=O)c1ccc2c(c1)c(Cc1ccc(C(=O)O)cc1OC)cn2C`, the logP in data set [4] came out at 5.42.

In the case of `CCC(C)CNC(=O)c1ccc2c(c1)c(Cc1ccc(C(=O)NS(=O)(=O)c3ccccc3C)cc1OC)cn2C` (stereo not drawn), in [4], the logP was found to be 5.85. Moreover, the ED50 turned out to be 20 µmol/kg in data set [2] and 1.39 µmol/kg in data set [10]. The Ratio in the data set with Cavia porcellus [8] stood at 14. The compound further gave a pKB in [3] of 8.7. This compound also returned a Ki in data set [1] of 5.2 nM.

`CCC(CNC(=O)c1ccc2c(c1)c(Cc1ccc(C(=O)NS(=O)(=O)c3ccccc3C)cc1OC)cn2CC)C(F)(F)F` (stereo not drawn) came in with a pKB in [3] of 9. This compound had a Ki in data set [1] of 5.3 nM.

`COc1cc(C(=O)NS(=O)(=O)c2ccccc2C)ccc1Cc1cn(C)c2ccc(NC(=O)OC3CCCC3)cc12` returned an ED50 in data set [2] of 0.54 µmol/kg. Moreover, in [3], the pKB is 9.67.

`CCC(CC)CNC(=O)c1ccc2c(c1)c(Cc1ccc(C(=O)NS(=O)(=O)c3ccccc3C)cc1OC)cn2C`: the figures for the ED50 in [2] and in data set [10] were 14.7 µmol/kg and 1.09 µmol/kg, respectively. The same compound registered a pKB in data set [3] of 8. Besides, affinity in [1] was put at a Ki of 4.7 nM.

Turning to `COc1cc(C(=O)NS(=O)(=O)c2ccccc2C)ccc1Cc1cn(C)c2ccc(C(=O)NCC3(CC(F)(F)F)CC3)cc12`, the Ki in data set [1] was determined as 4.6 nM.

Consider `CCn1cc(Cc2ccc(C(=O)NS(=O)(=O)c3ccccc3C)cc2OC)c2cc(C(=O)NCC(C)CC(F)(F)F)ccc21` (stereo not drawn), for which the ED50 in data set [2] was determined as 1.42 µmol/kg; in data set [10] it was 0.011 µmol/kg. For the same compound, the Ratio in the data set on Cavia porcellus [8] stood at 129. In data set [3], this compound gave a pKB of 10.1. Further, in data set [1], the Ki was found to be 0.38 nM.

Regarding `COc1cc(C(=O)NS(=O)(=O)c2ccccc2C)ccc1Cc1cn(C)c2ccc(C(=O)NCC3CCCC3)cc12`, the ED50 in data set [2] was 19.2 µmol/kg; in data set [10], 0.69 µmol/kg. The Ratio in the data set with Cavia porcellus [8] worked out at 28. This compound also gave a pKB in data set [3] of 8.4. The Ki in [1] is 3.2 nM.

In [3], `COc1cc(C(=O)NS(=O)(=O)c2ccccc2Cl)ccc1Cn1ccc2ccc(C(=O)NCC(C)CC(F)(F)F)cc21` (stereo not drawn) showed a pKB of 8.9. Moreover, in data set [1], the Ki was 4.2 nM.

As for `COc1cc(C(=O)NS(=O)(=O)c2ccccc2Cl)ccc1Cn1cc(C)c2ccc(C(=O)NCC(C)CC(F)(F)F)cc21` (stereo not drawn), the affinity in data set [1], expressed as Ki, was 4.9 nM.

Turning to `COc1cc(C(=O)NS(=O)(=O)c2ccccc2Cl)ccc1Cc1cn(C)c2ccc(C(=O)NCC(C)CC(F)(F)F)cc12` (stereo not drawn), the ED50 in [2] was 2.5 µmol/kg; in [10], 0.024 µmol/kg. The Ratio in the data set on Cavia porcellus [8] is given as 110. Further, the pKB in [3] is 9.7. Also, in [1], the Ki was 0.57 nM.

In turn, `COc1cc(C(=O)NS(=O)(=O)c2ccccc2C)ccc1Cc1cn(C)c2ccc(C(=O)NCC(C)(C)CC(F)(F)F)cc12` returned a pKB in data set [3] of 8.9. The same compound displayed a Ki in data set [1] of 2.2 nM.
